Results taken from article PMC3338887 (Journal of Natural Products, 2012).
Entries after “also recorded” stand apart in the source; their conditions may differ.

Experiments:
[1] = system: C. albicans DAY185 hyphae formation; test: Hyphae formation assay; format: cell-based, Candida albicans; details: for network of hyphal growth versus vehicle control: 50 μM, 6 h incubation, Figure 3; for germ tube and hyphae formation by 6 h: 6 h post inoculation; for germ tube and hyphae formation by 6 h / hyphae at 24 h: versus vehicle-treated cells; for hyphae at 24 h: 24 h post inoculation; for C. albicans hyphae formation / hyphal morphogenesis: phase contrast microscopy
Outline: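 DAY185 grown overnight in BHI at 37 °C, pelleted, washed and resuspended in PBS pH 7.4. Seeded at 1×10^6 cells/well for 1 h at 37 °C, then washed twice with PBS to remove non-adherent cells. RPMI 1640 with 2% glucose plus test compound (50 μM), farnesol (50 μM) or DMSO vehicle (1% by vol.) added. Incubated at 37 °C; phase-contrast microscopy (×200) at 2.5, 6 and 24 h.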

C. albicans DAY185 = test: C. albicans growth inhibition / cell viability; format: cell-based, Candida albicans; details: for MIC: Candida albicans, DAY185, 48 h, read-out: MIC of growth inhibition
[2] = Stability in organic solvents; format: physicochemical; details: MeOH and varying H2O-MeOH mixtures, CHCl3, CH2Cl2, EtOAc
[3] = system: C. albicans DAY185 biofilm formation; test: Biofilm time of addition assay; format: cell-based, Candida albicans; details: conclusion from the time-of-addition study
MIA PaCa-2 cells = test: Mammalian cell cytotoxicity assay; format: cell-based, human; details: MIA PaCa-2 cell line, 24 h, MTT
[4] = several organic solvents; cited from earlier work

For `C/C=C/C=C/C=C/[C@H]1C[C@@H](O)CC(=O)[C@@H]1C` [Compound 15, waikialide A], the “network of hyphal growth versus vehicle control” value [1] was “significantly reduced or absent from nearly all cells”, the “germ tube and hyphae formation by 6 h” value [1] was “did not form germ tubes or hyphae by 6 h” and the “hyphae at 24 h” value [1] was “severely truncated hyphae”. For the same compound, the “C. albicans hyphae formation / hyphal morphogenesis” value [1] was “inhibited C. albicans hyphae formation in a dose dependent manner” and the MIC (C. albicans DAY185) was > 200 µM.

For `CC1(C)C=Cc2c(ccc3c2[N+]([O-])=C2C(C)(C)[C@@H]4C[C@]56CCCN5C(=O)[C@]4(NC6=O)[C@H]4N5C(=O)[C@@]67CCCN6C(=O)[C@@]56[C@@H]([C@]234)[C@]2(O)C(=[N+]([O-])c3c2ccc2c3C=CC(C)(C)O2)C(C)(C)[C@@H]6C7)O1` [Compound 14, waikialoid B], the MIC (C. albicans DAY185) was > 200 µM.

With `CC(C)=CCC/C(C)=C/CC/C(C)=C/CO` [farnesol, reference compound] the “network of hyphal growth versus vehicle control” value [1] was “significantly reduced or absent from nearly all cells”, the MIC (C. albicans DAY185) was > 200 µM and the “effect on C. albicans cell survival” value (C. albicans DAY185; positive control) was “did not impede cell survival”.

In the case of `CC1(C)C=Cc2c(ccc3c2[N+]([O-])=C2C(C)(C)[C@@H]4C[C@]56CCCN5C(=O)[C@]4(NC6=O)[C@H]4N5C(=O)[C@@]67CCCN6C(=O)[C@@]56[C@H](c5c([nH]c8c9c(ccc58)OC(C)(C)C=C9)C(C)(C)[C@@H]6C7)[C@]234)O1` [Compound 1, waikialoid A], the stability in solvents [2] is reported as “very stable for days”, the “effect on preformed biofilms” value [3] is reported as “ineffective at disrupting preformed biofilms; also recorded: likely not effective at inhibiting or disrupting preformed biofilms” and the “not toxic to mammalian (human) cells at concentrations up to” value (MIA PaCa-2 cells) is reported as > 200 µM. For the same compound, the “network of hyphal growth versus vehicle control” value [1] was “significantly reduced or absent from nearly all cells”, the “germ tube and hyphae formation by 6 h” value [1] was “did not form germ tubes or hyphae by 6 h” and the “hyphae at 24 h” value [1] was “severely truncated hyphae”. The “C. albicans hyphae formation / hyphal morphogenesis” value [1] was “inhibited C. albicans hyphal morphogenesis; also recorded: inhibited C. albicans hyphae formation in a dose dependent manner” and the MIC (C. albicans DAY185) was > 200 µM.

With `CC1(C)C=Cc2c(ccc3c4c([nH]c23)C(C)(C)[C@@H]2C[C@]35CCCN3C(=O)[C@@]2(C4)NC5=O)O1` [Compound 6, stephacidin A] the MIC (C. albicans DAY185) was > 200 µM.

For `CC1(C)C=Cc2c(ccc3c2[N+]([O-])=C2C(C)(C)[C@@H]4CC56CCCN5C(=O)[C@]4(NC6=O)[C@H]4N5C(=O)[C@@]67CCCN6C(=O)[C@@]56[C@H](c5c(n(O)c8c9c(ccc58)OC(C)(C)C=C9)C(C)(C)[C@@H]6C7)[C@]234)O1` [Compound 17, stephacidin B], the “stability in organic solvents” value [4] is given as “degrade in several organic solvents”.

For `CC1(C)C=Cc2c(ccc3c2[N+]([O-])=C2C3=C[C@@]34NC(=O)[C@]5(CCCN5C3=O)C[C@H]4C2(C)C)O1` [Compound 7, CJ-17665], the MIC (C. albicans DAY185) was > 200 µM.

For `C/C=C/C=C/C=C/[C@H]1C[C@@H](O)C[C@@H](O)[C@@H]1C` [Compound 16, waikialide B], the MIC (C. albicans DAY185) was > 200 µM.

In the case of `CC1(C)C=Cc2c(ccc3c2NC(=O)[C@@]32[C@H](O)[C@@]34NC(=O)[C@]5(CCCN5C3=O)C[C@H]4C2(C)C)O1` [Compound 3, sclerotiamide], the MIC (C. albicans DAY185) is reported as > 200 µM.

In the case of `CC1(C)C=Cc2c(ccc3c4c([nH]c23)C(C)(C)[C@@H]2C[C@]35CCCN3C(=O)[C@]2(NC5=O)[C@H]4O)O1` [Compound 5, notoamide R], the MIC (C. albicans DAY185) is reported as > 200 µM.

For `CC1(C)C=Cc2c(ccc3c2NC(=O)[C@@]32C[C@@]34NC(=O)[C@]5(CCCN5C3=O)C[C@H]4C2(C)C)O1` [Compound 2, notoamide B], the MIC (C. albicans DAY185) was > 200 µM.
